ChEMBL document CHEMBL1122854, “Novel bis[1,6-dihydro-6,6-dimethyl-1,3,5-triazine-2,4-diamines] as antitrypanosomal agents” (1985)
Values joined by “and” are separate entries in the source; they are usually repeats but may differ in a detail not shown here. Equal values may be shown once.

Each compound was assayed on Trypanosoma brucei rhodesiense (assay: Antitrypanosomal activity was evaluated against Trypanosoma rhodesiense infections in mice, at dose 26 mg/kg, administered subcutaneously;Toxic). Settings: route subcutaneous.
Format: functional
Outline: (§1)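 IUR/HA Swiss mice (six weeks old, 30-32 g) infected i.p. with Wellcome CT strain T. rhodesiense. A single subcutaneous dose in peanut oil was given about 2 h after inoculation, with five mice per dose level. Positive control was stilbamidine or 2-hydroxystilbamidine isethionate at 40 mg/kg. Deaths before day 4 were scored toxic, and 30-day survivors cured.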

Row | Compound | Toxic
1 | CC1(C)N=C(N)N=C(N)N1c1ccc(OCCCCOc2ccc(N3C(N)=NC(N)=NC3(C)C)cc2)cc1.Cl.Cl | 1
2 | Cc1cc(S(=O)(=O)c2ccc(N3C(N)=NC(N)=NC3(C)C)cc2)ccc1N1C(N)=NC(N)=NC1(C)C.Cl.Cl | 4

Each compound was assayed on Trypanosoma brucei rhodesiense (assay: Antitrypanosomal activity against Trypanosoma rhodesiense infections in mice, 424 mg/kg administered subcutaneously). Settings: route subcutaneous.
Format: functional
Outline: as §1

Row | Compound | Toxic
3 | CC1(C)N=C(N)N=C(N)N1c1ccc(OCCCCCOc2ccc(N3C(N)=NC(N)=NC3(C)C)cc2)cc1.Cl.Cl | 5
4 | CC1(C)N=C(N)N=C(N)N1c1ccc(C(c2ccccc2)c2ccc(N3C(N)=NC(N)=NC3(C)C)cc2)cc1.Cl.Cl | 5
5 | CC1(C)N=C(N)N=C(N)N1c1cccc(N2C(N)=NC(N)=NC2(C)C)c1.Cl.Cl | 5
6 | Cl.Cl.NC1=NC(C2CCC3(CC2)N=C(N)N=C(N)N3c2ccc(Cl)cc2)N(c2ccc(Cl)cc2)C(N)=N1 (centres undefined) | 5
7 | CC1(C)N=C(N)N=C(N)N1c1ccc(N2C(N)=NC(N)=NC2(C)C)cc1.Cl.Cl | 3
8 | CC1(C)N=C(N)N=C(N)N1c1ccc(OCCCCOc2ccc(N3C(N)=NC(N)=NC3(C)C)cc2)cc1.Cl.Cl | 5
9 | Cc1cc(S(=O)(=O)c2ccc(N3C(N)=NC(N)=NC3(C)C)cc2)ccc1N1C(N)=NC(N)=NC1(C)C.Cl.Cl | 5

These compounds were tested on Trypanosoma brucei rhodesiense (assay: Antitrypanosomal activity was evaluated against Trypanosoma rhodesiense infections in mice, at dose 26 mg/kg, administered subcutaneously). Settings: route subcutaneous.
Format: functional
Outline: as §1

Row | Compound | Toxic
10 | CC1(C)N=C(N)N=C(N)N1c1ccc(OCCCCCOc2ccc(N3C(N)=NC(N)=NC3(C)C)cc2)cc1.Cl.Cl | 5
11 | CC1(C)N=C(N)N=C(N)N1c1cccc(N2C(N)=NC(N)=NC2(C)C)c1.Cl.Cl | 1

The compounds below were run on Trypanosoma brucei rhodesiense (assay: Antitrypanosomal activity was evaluated against Trypanosoma rhodesiense infections in mice, at dose 106 mg/kg, administered subcutaneously). Settings: route subcutaneous.
Format: functional
Outline: as §1

Row | Compound | Toxic
12 | CC1(C)N=C(N)N=C(N)N1c1ccc(OCCCCCOc2ccc(N3C(N)=NC(N)=NC3(C)C)cc2)cc1.Cl.Cl | 5
13 | CC1(C)N=C(N)N=C(N)N1c1ccc(C(c2ccccc2)c2ccc(N3C(N)=NC(N)=NC3(C)C)cc2)cc1.Cl.Cl | 2
14 | CC1(C)N=C(N)N=C(N)N1c1cccc(N2C(N)=NC(N)=NC2(C)C)c1.Cl.Cl | 5
15 | Cl.Cl.NC1=NC(C2CCC3(CC2)N=C(N)N=C(N)N3c2ccc(Cl)cc2)N(c2ccc(Cl)cc2)C(N)=N1 (centres undefined) | 4
16 | Cc1cc(S(=O)(=O)c2ccc(N3C(N)=NC(N)=NC3(C)C)cc2)ccc1N1C(N)=NC(N)=NC1(C)C.Cl.Cl | 5

Each compound was assayed on Trypanosoma brucei rhodesiense (assay: Antitrypanosomal activity was evaluated against Trypanosoma rhodesiense infections in mice, at dose 106 mg/kg, administered subcutaneously;Toxic). Settings: route subcutaneous.
Format: functional
Outline: as §1

Row | Compound | Toxic
17 | CC1(C)N=C(N)N=C(N)N1c1ccc(OCCCCOc2ccc(N3C(N)=NC(N)=NC3(C)C)cc2)cc1.Cl.Cl | 4

These compounds were tested on Mus musculus (assay: Antitrypanosomal activity was evaluated against Trypanosoma rhodesiense infections in mice, at dose 13 mg/kg, administered subcutaneously). Settings: route subcutaneous.
Format: functional
Outline: as §1

Row | Compound | Toxic
18 | CC1(C)N=C(N)N=C(N)N1c1ccc(OCCCCCOc2ccc(N3C(N)=NC(N)=NC3(C)C)cc2)cc1.Cl.Cl | 5

These compounds were tested on Mus musculus (assay: (§2) Antitrypanosomal activity was evaluated against Trypanosoma rhodesiense infections in mice, at dose 212 mg/kg, administered subcutaneously). Settings: route subcutaneous.
Format: functional
Outline: as §1

Row | Compound | Toxic
19 | CC1(C)N=C(N)N=C(N)N1c1ccc(C(c2ccccc2)c2ccc(N3C(N)=NC(N)=NC3(C)C)cc2)cc1.Cl.Cl | 2

Each compound was assayed on Trypanosoma brucei rhodesiense (assay: Antitrypanosomal activity was evaluated against Trypanosoma rhodesiense infections in mice, at dose 1.6 mg/kg, administered subcutaneously). Settings: route subcutaneous.
Format: functional
Outline: (§3)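 Six-week-old IUR/HA Swiss mice (30-32 g), 5 per dose, infected ip with 0.5 mL of a 1:50 000 dilution of heparinized heart blood from donor mice infected 3 days before (Wellcome CT strain). Single sc dose in peanut oil about 2 h post-inoculation. Deaths before day 4 counted toxic. ΔMST versus untreated controls; survivors at 30 days counted cured.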

Row | Compound | Delta MST [days]
20 | CC1(C)N=C(N)N=C(N)N1c1ccc(OCCCCCOc2ccc(N3C(N)=NC(N)=NC3(C)C)cc2)cc1.Cl.Cl | 0
21 | CC1(C)N=C(N)N=C(N)N1c1cccc(N2C(N)=NC(N)=NC2(C)C)c1.Cl.Cl | 0
22 | CC1(C)N=C(N)N=C(N)N1c1ccc(N2C(N)=NC(N)=NC2(C)C)cc1.Cl.Cl | 0.1
23 | CC1(C)N=C(N)N=C(N)N1c1ccc(OCCCCOc2ccc(N3C(N)=NC(N)=NC3(C)C)cc2)cc1.Cl.Cl | 0

The compounds below were run on Trypanosoma brucei rhodesiense (assay: Antitrypanosomal activity against Trypanosoma rhodesiense infections in mice, 106 mg/kg administered subcutaneously). Settings: route subcutaneous.
Format: functional
Outline: as §3

Row | Compound | Delta MST [days]
24 | CC1(C)N=C(N)N=C(N)N1c1ccc(C(c2ccccc2)c2ccc(N3C(N)=NC(N)=NC3(C)C)cc2)cc1.Cl.Cl | 4.3
25 | CC1(C)N=C(N)N=C(N)N1c1ccc(N2C(N)=NC(N)=NC2(C)C)cc1.Cl.Cl | 0.2
26 | CC1(C)N=C(N)N=C(N)N1c1ccc(OCCCCOc2ccc(N3C(N)=NC(N)=NC3(C)C)cc2)cc1.Cl.Cl | 1

These compounds were tested on Trypanosoma brucei rhodesiense (assay: as §2). Settings: route subcutaneous.
Format: functional
Outline: as §3

Row | Compound | Delta MST [days]
27 | CC1(C)N=C(N)N=C(N)N1c1ccc(C(c2ccccc2)c2ccc(N3C(N)=NC(N)=NC3(C)C)cc2)cc1.Cl.Cl | 4.3

The compounds below were run on Trypanosoma brucei rhodesiense (assay: Anti-trypanosomal activity against Trypanosoma rhodesiense infections in mice, 26 mg/kg administered subcutaneously). Settings: route subcutaneous.
Format: functional
Outline: as §3

Row | Compound | Delta MST [days]
28 | CC1(C)N=C(N)N=C(N)N1c1cccc(N2C(N)=NC(N)=NC2(C)C)c1.Cl.Cl | 0
29 | Cl.Cl.NC1=NC(C2CCC3(CC2)N=C(N)N=C(N)N3c2ccc(Cl)cc2)N(c2ccc(Cl)cc2)C(N)=N1 (centres undefined) | 1
30 | CC1(C)N=C(N)N=C(N)N1c1ccc(N2C(N)=NC(N)=NC2(C)C)cc1.Cl.Cl | 0
31 | CC1(C)N=C(N)N=C(N)N1c1ccc(OCCCCOc2ccc(N3C(N)=NC(N)=NC3(C)C)cc2)cc1.Cl.Cl | 0.3
32 | Cc1cc(S(=O)(=O)c2ccc(N3C(N)=NC(N)=NC3(C)C)cc2)ccc1N1C(N)=NC(N)=NC1(C)C.Cl.Cl | 0.7

The compounds below were run on Trypanosoma brucei rhodesiense (assay: Antitrypanosomal activity against Trypanosoma rhodesiense infections in mice, 3.3 mg/kg administered subcutaneously). Settings: route subcutaneous.
Format: functional
Outline: as §3

Row | Compound | Delta MST [days]
33 | CC1(C)N=C(N)N=C(N)N1c1ccc(OCCCCCOc2ccc(N3C(N)=NC(N)=NC3(C)C)cc2)cc1.Cl.Cl | 0.2
34 | CC1(C)N=C(N)N=C(N)N1c1cccc(N2C(N)=NC(N)=NC2(C)C)c1.Cl.Cl | 0
35 | CC1(C)N=C(N)N=C(N)N1c1ccc(N2C(N)=NC(N)=NC2(C)C)cc1.Cl.Cl | -0.1
36 | CC1(C)N=C(N)N=C(N)N1c1ccc(OCCCCOc2ccc(N3C(N)=NC(N)=NC3(C)C)cc2)cc1.Cl.Cl | 0.2
37 | Cc1cc(S(=O)(=O)c2ccc(N3C(N)=NC(N)=NC3(C)C)cc2)ccc1N1C(N)=NC(N)=NC1(C)C.Cl.Cl | 0.2

The compounds below were run on Trypanosoma brucei rhodesiense (assay: Antitrypanosomal activity was evaluated against Trypanosoma rhodesiense infections in mice, at dose 424 mg/kg, administered subcutaneously). Settings: route subcutaneous.
Format: functional
Outline: as §3

Row | Compound | Delta MST [days]
38 | CC1(C)N=C(N)N=C(N)N1c1ccc(N2C(N)=NC(N)=NC2(C)C)cc1.Cl.Cl | 1

What follows are compounds tested on Trypanosoma brucei rhodesiense (assay: Antitrypanosomal activity against Trypanosoma rhodesiense infections in mice, 6.6 mg/kg administered subcutaneously). Settings: route subcutaneous.
Format: functional
Outline: as §3

Row | Compound | Delta MST [days]
39 | CC1(C)N=C(N)N=C(N)N1c1ccc(OCCCCCOc2ccc(N3C(N)=NC(N)=NC3(C)C)cc2)cc1.Cl.Cl | 0.4
40 | CC1(C)N=C(N)N=C(N)N1c1cccc(N2C(N)=NC(N)=NC2(C)C)c1.Cl.Cl | 0
41 | CC1(C)N=C(N)N=C(N)N1c1ccc(N2C(N)=NC(N)=NC2(C)C)cc1.Cl.Cl | 0.1
42 | CC1(C)N=C(N)N=C(N)N1c1ccc(OCCCCOc2ccc(N3C(N)=NC(N)=NC3(C)C)cc2)cc1.Cl.Cl | 0
43 | Cc1cc(S(=O)(=O)c2ccc(N3C(N)=NC(N)=NC3(C)C)cc2)ccc1N1C(N)=NC(N)=NC1(C)C.Cl.Cl | 0.4

These compounds were tested on Trypanosoma brucei rhodesiense (assay: Antitrypanosomal activity was evaluated against Trypanosoma rhodesiense infections in mice, at dose 53 mg/kg, administered subcutaneously). Settings: route subcutaneous, 53 mg/kg.
Format: functional
Outline: as §3

Row | Compound | Delta MST
44 | CC1(C)N=C(N)N=C(N)N1c1ccc(C(c2ccccc2)c2ccc(N3C(N)=NC(N)=NC3(C)C)cc2)cc1.Cl.Cl | 2.3 days and 2.8 days
